Reference: ChEMBL document CHEMBL1148372 (J Med Chem, 2004)
Active and inactive are the calls of the source. The calls are words filed in the database; no cut-off is given here.

How the values were obtained:
[1] = biological target: T1, D(4) dopamine receptor (Homo sapiens) (UniProt P21917); assay: In vitro efficacy tested on human Dopamine receptor D4.4 were co-expressed with GRqo5 in HEK293 cells using FLIPR assay (Efficacy relative to 10 uM dopamine); type: cell-based
T1 sequence (whole entry): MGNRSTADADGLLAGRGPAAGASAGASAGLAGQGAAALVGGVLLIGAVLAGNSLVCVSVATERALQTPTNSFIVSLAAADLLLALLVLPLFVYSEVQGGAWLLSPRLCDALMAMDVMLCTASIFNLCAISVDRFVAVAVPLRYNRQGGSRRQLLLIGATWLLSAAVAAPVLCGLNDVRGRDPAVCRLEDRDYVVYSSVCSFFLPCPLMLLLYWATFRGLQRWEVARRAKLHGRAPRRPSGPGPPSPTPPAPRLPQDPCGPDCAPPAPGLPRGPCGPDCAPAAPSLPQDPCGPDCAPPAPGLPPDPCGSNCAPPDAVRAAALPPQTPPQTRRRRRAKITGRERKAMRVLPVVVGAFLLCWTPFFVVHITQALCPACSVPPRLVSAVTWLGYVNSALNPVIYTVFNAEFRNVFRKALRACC
Summary of the method: (§1)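 HEK293 cells coexpressing human D4.4 receptor and Gαqo5, plated at 20 000 cells/well and grown 2 days. Loaded 1 h at 23 °C with 4 µM Fluo-4 plus 0.04% Pluronic F-127 in DPBS, washed four times. Compound added, fluorescence read over 3 min.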

[2] = biological target: T2, D(4) dopamine receptor (Homo sapiens, UniProt P21917); assay: In vitro EC50 tested on HEK293 cells co-transfected with human Dopamine receptor D4.4 using FLIPR assay; type: cell-based; summary of the method: as §1
T2 sequence (P21917 whole entry): T1 sequence (whole entry)

[3] = system: Rattus norvegicus; assay: In vivo maximal effective dose tested in rats for erection 60 min after subcutaneous administration; type: functional
Summary of the method: (§2)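 Conscious male Wistar rats, adapted 60 min to a dim red-lit room, tested between 9:00 a.m. and 3:00 p.m. Dosed subcutaneously, then caged singly and observed directly for 60 min. Percent incidence is the share of animals with one or more erections; 8–30 animals per group. Maximally effective dose is the dose giving peak incidence, with significance versus control.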

[4] = system: Rattus norvegicus; assay: In vivo maximal penile erection in rats 60 min after subcutaneous administration; type: functional; summary of the method: as §2
[5] = biological target: T1, D(4) dopamine receptor (Homo sapiens); assay: In vitro efficacy tested on human D4.4 receptor were coexpressed with GRqo5 in HEK293 cells using FLIPR assay (Efficacy relative to 10 uM dopamine); type: cell-based; summary of the method: as §1

Efficacy [1] [%] | EC50 [2] [nM] | Efficacy [5] | Structure (SMILES) | Effective dose [3] [µM/kg] | Activity [4] [%]
51 | 14 | – | c1ccc(C2CCN(Cc3nc4ccccc4[nH]3)CC2)nc1 | – | –
37 | 416 | – | Brc1cc(Br)c2[nH]c(CN3CCN(c4ccccn4)CC3)nc2c1 | 0.03 | 60
– | – | inactive | c1ccc(Cn2c(CN3CCN(c4ccccn4)CC3)nc3ccccc32)cc1 | – | –
48 | 12.4 | – | COc1ccccc1N1CCN(Cc2nc3ccccc3[nH]2)CC1 | 0.01 | 60
– | – | inactive | Clc1ccc(N2CCN(Cc3nc4ccccc4[nH]3)CC2)nn1 | – | –
– | – | inactive | O=[N+]([O-])c1cccnc1N1CCN(Cc2nc3ccccc3[nH]2)CC1 | – | –
27 | 136 | – | CS(=O)(=O)c1cccnc1N1CCN(Cc2nc3ccccc3[nH]2)CC1 | – | –
– | – | inactive | CCc1ccccc1N1CCN(Cc2nc3ccccc3[nH]2)CC1 | – | –
42 | 14.7 | – | Fc1ccccc1N1CCN(Cc2nc3ccccc3[nH]2)CC1 | 0.01 | 70
27 | 24 | – | Fc1cccnc1N1CCN(Cc2nc3ccccc3[nH]2)CC1 | 0.01 | 75
– | – | inactive | CN(C)C(=O)n1c(CN2CCN(c3ccccn3)CC2)nc2ccccc21 | – | –
– | – | inactive | Clc1cccnc1N1CCN(Cc2nc3ccccc3[nH]2)CC1 | – | –
50 | 13.9 | – | N#Cc1cccnc1N1CCN(Cc2nc3ccccc3[nH]2)CC1 | – | –
– | – | inactive | Cc1cccc(C)c1N1CCN(Cc2nc3ccccc3[nH]2)CC1 | – | –
34 | 64 | – | C[C@@H]1CN(c2ccccn2)CCN1Cc1nc2ccccc2[nH]1 | – | –
39 | 7.2 | – | Clc1ccccc1N1CCN(Cc2nc3ccccc3[nH]2)CC1 | – | –
– | – | inactive | O=C(N1CCCC1)n1c(CN2CCN(c3ccccn3)CC2)nc2ccccc21 | – | –
– | – | inactive | COc1ccc2[nH]c(CN3CCN(c4ccccn4)CC3)nc2c1 | – | –

Efficacy [1] [%] | EC50 [2] [nM] | Efficacy [5] | Structure (SMILES) | Effective dose [3] [µM/kg] | Activity [4] [%]
– | – | inactive | FC(F)(F)c1ccnc(N2CCN(Cc3nc4ccccc4[nH]3)CC2)n1 | – | –
– | – | inactive | Oc1ccc(N2CCN(Cc3nc4ccccc4[nH]3)CC2)nn1 | – | –
49 | 44.8 | – | c1cnc(N2CCN(Cc3nc4ccccc4[nH]3)CC2)nc1 | 0.1 | 85
– | – | inactive | CCn1c(CN2CCN(c3ccccn3)CC2)nc2ccccc21 | – | –
31 | 25 | – | CCOc1ccccc1N1CCN(Cc2nc3ccccc3[nH]2)CC1 | – | –
36 | 36.2 | – | Cc1cccc(N2CCN(Cc3nc4ccccc4[nH]3)CC2)n1 | 0.03 | 62
43 | 52 | – | C[C@H]1CN(c2ccccn2)CCN1Cc1nc2ccccc2[nH]1 | – | –
42 | 86 | – | CSc1ccccc1N1CCN(Cc2nc3ccccc3[nH]2)CC1 | – | –
– | – | inactive | c1cnnc(N2CCN(Cc3nc4ccccc4[nH]3)CC2)c1 | – | –
– | – | inactive | c1ccc(Cc2ccccc2N2CCN(Cc3nc4ccccc4[nH]3)CC2)nc1 | – | –
– | – | inactive | Oc1ccccc1N1CCN(Cc2nc3ccccc3[nH]2)CC1 | – | –
34 | 100 | – | COc1ccccc1C1CCN(Cc2nc3ccccc3[nH]2)CC1 | – | –
57 | 8 | – | Fc1ccc2[nH]c(CN3CCN(c4ccccn4)CC3)nc2c1 | 0.01 | 75
– | – | inactive | CC(C)n1c(CN2CCN(c3ccccn3)CC2)nc2ccccc21 | – | –
– | – | inactive | Cn1c(CN2CCN(c3ccccn3)CC2)nc2ccccc21 | – | –
62 | 23 | – | c1ccc(N2CCN(CCc3nc4ccccc4[nH]3)CC2)nc1 | – | –
40 | 3.9 | – | O=[N+]([O-])c1ccccc1N1CCN(Cc2nc3ccccc3[nH]2)CC1 | – | –
– | – | inactive | CCc1cnc(N2CCN(Cc3nc4ccccc4[nH]3)CC2)nc1 | – | –
